Test results as given in ChEMBL document CHEMBL3627646, “Synthesis and biological activity of amino acid derivatives of avarone and its model compound” (Bioorg Med Chem, 2015).
In brackets after ≈: the same amount, converted by molar mass. Activity calls are given as the source filed them. The calls are words filed in the database; no cut-off is given here.

How the values were obtained:
HeLa = assay: Cytotoxicity against human HeLa cells assessed as cell survival after 72 hrs by MTT assay; format: functional, cell-based
Summary of the method: (§1)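 Cells seeded (HeLa 2000, MDA-MB-453 3000, others 5000 per well), treated 24 h later (K562 after 2 h). Five double-diluted final concentrations, 200–12.5 μM, from 10 mM DMSO stocks, in RPMI-1640 with 10% FBS, pH 7.2, 72 h. MTT 4 h at 37 °C, SDS added, A570 read next day. Survival relative to medium control; IC50 from survival curves; triplicate; cisplatin positive control.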

A549 = assay: Cytotoxicity against human A549 cells assessed as cell survival after 72 hrs by MTT assay; format: functional, cell-based; conditions: A549, 72 h; summary of the method: as §1
[1] = Cytotoxicity against human Fem-X cells assessed as cell survival after 72 hrs by MTT assay; format: functional, cell-based; summary of the method: as §1
K562 = assay: Cytotoxicity against human K562 cells assessed as cell survival after 72 hrs by MTT assay; format: functional, cell-based; conditions: K562, 72 h; summary of the method: as §1
MDA-MB-453 = assay: Cytotoxicity against human MDA-MB-453 cells assessed as cell survival after 72 hrs by MTT assay; format: functional, cell-based; conditions: MDA-MB-453, 72 h; summary of the method: as §1
MRC5 = assay: Cytotoxicity against human MRC5 cells assessed as cell survival after 72 hrs by MTT assay; format: cell-based; conditions: MRC5, 72 h; summary of the method: as §1
Staphylococcus aureus = assay: Antibacterial activity against Staphylococcus aureus ATCC 6538 after 24 hrs by microbroth double dilution method; format: functional; conditions: ATCC 6538, 24 h
Summary of the method: (§2)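 Microbroth double dilution in Mueller Hinton broth; compound stock 10 mg/mL in DMSO serially halved across rows. Wells inoculated with 10 μL culture at 10^6 cells/mL, incubated 37 °C for 24 h. Amikacin row as positive control, DMSO row as negative control. MIC taken as lowest concentration inhibiting bacterial growth.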

Kocuria rhizophila = assay: Antibacterial activity against Kocuria rhizophila ATCC 9341 after 24 hrs by microbroth double dilution method; format: functional; conditions: ATCC 9341, 24 h; summary of the method: as §2
Bacillus subtilis = assay: Antibacterial activity against Bacillus subtilis ATCC 6633 after 24 hrs by microbroth double dilution method; format: functional; conditions: ATCC 6633, 24 h; summary of the method: as §2
Micrococcus luteus = assay: Antibacterial activity against Micrococcus luteus ATCC 4698 after 24 hrs by microbroth double dilution method; format: functional; conditions: ATCC 4698, 24 h; summary of the method: as §2
Micrococcus flavus = assay: Antibacterial activity against Micrococcus flavus ATCC 10240 after 24 hrs by microbroth double dilution method; format: functional; conditions: ATCC 10240, 24 h; summary of the method: as §2
Clostridium sporogenes = assay: Antibacterial activity against Clostridium sporogenes ATCC 19404 after 24 hrs by microbroth double dilution method; format: functional; conditions: ATCC 19404, 24 h; summary of the method: as §2
Escherichia coli = assay: Antibacterial activity against Escherichia coli ATCC 25922 after 24 hrs by microbroth double dilution method; format: functional; conditions: ATCC 25922, 24 h; summary of the method: as §2
Proteus hauseri = assay: Antibacterial activity against Proteus hauseri ATCC 13315 after 24 hrs by microbroth double dilution method; format: functional; conditions: ATCC 13315, 24 h; summary of the method: as §2
Salmonella enterica = assay: Antibacterial activity against Salmonella enterica ATCC 13076 after 24 hrs by microbroth double dilution method; format: functional; conditions: ATCC 13076, 24 h; summary of the method: as §2
Pseudomonas aeruginosa = assay: Antibacterial activity against Pseudomonas aeruginosa ATCC 9027 after 24 hrs by microbroth double dilution method; format: functional; conditions: ATCC 9027, 24 h; summary of the method: as §2
Candida albicans = assay: Antifungal activity against Candida albicans ATCC 10231 after 24 hrs by microbroth double dilution method; format: functional
Saccharomyces cerevisiae = assay: Antifungal activity against Saccharomyces cerevisiae ATCC 9763 after 24 hrs by microbroth double dilution method; format: functional
Aspergillus brasiliensis = assay: Antifungal activity against Aspergillus brasiliensis ATCC 16404 after 24 hrs by microbroth double dilution method; format: functional
Artemia salina = assay: Cytotoxicity in Brine shrimp assessed as nauplii mortality after 24 hrs; format: organism-based; conditions: in vivo
Summary of the method: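 Artemia salina eggs hatched in aerated tap water with dried yeast at 18–20 °C under illumination for 48 h, and freshly hatched nauplii were used. Compounds in DMSO (0.01–1 mg) were added to 950 µL artificial seawater containing 10–20 nauplii, with 5% final DMSO. After 24 h under illumination at room temperature, dead and surviving nauplii were counted and statistically analysed.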

Structure (SMILES) | IC50 (HeLa) | IC50 (A549) | IC50 [1] | IC50 (K562) | IC50 (MDA-MB-453) | IC50 (MRC5) | MIC (Staphylococcus aureus) | MIC (Kocuria rhizophila) | MIC (Bacillus subtilis) | MIC (Micrococcus luteus) | MIC (Micrococcus flavus) | MIC (Clostridium sporogenes) | MIC (Escherichia coli) | MIC (Proteus hauseri) | MIC (Salmonella enterica) | MIC (Pseudomonas aeruginosa) | MIC (Candida albicans; ATCC 10231, 24 h) | MIC (Saccharomyces cerevisiae; ATCC 9763, 24 h) | MIC (Aspergillus brasiliensis; ATCC 16404, 24 h) | LC50 (Artemia salina) | further results
CC(C)(C)C1=CC(=O)C=C(N[C@@H](Cc2ccccc2)C(=O)O)C1=O | 66.3 µM | 164 µM | 67.3 µM | 82.3 µM | 68 µM | > 200 µM | 480 µM (≈ 157 µg/mL) | 1910 µM (≈ 626 µg/mL) | 1910 µM (≈ 626 µg/mL) | 480 µM (≈ 157 µg/mL) | 1910 µM (≈ 626 µg/mL) | 1910 µM (≈ 626 µg/mL) | 480 µM (≈ 157 µg/mL) | 1910 µM (≈ 626 µg/mL) | 1910 µM (≈ 626 µg/mL) | 1910 µM (≈ 626 µg/mL) | 480 µM (≈ 157 µg/mL) | 119 µM (≈ 39 µg/mL) | 957 µM (≈ 313 µg/mL) | 196.8 ppm | –
CSCC[C@H](NC1=CC(=O)C=C(C(C)(C)C)C1=O)C(=O)O | 77.4 µM | > 200 µM | 34.8 µM | 88.5 µM | 151 µM | > 200 µM | 1010 µM (≈ 313 µg/mL) | 2010 µM (≈ 626 µg/mL) | 2010 µM (≈ 626 µg/mL) | 505 µM (≈ 157 µg/mL) | 2010 µM (≈ 626 µg/mL) | 2010 µM (≈ 626 µg/mL) | 1010 µM (≈ 313 µg/mL) | 2010 µM (≈ 626 µg/mL) | 2010 µM (≈ 626 µg/mL) | 2010 µM (≈ 626 µg/mL) | 505 µM (≈ 157 µg/mL) | 505 µM (≈ 157 µg/mL) | 2010 µM (≈ 626 µg/mL) | 360.2 ppm | –
CC(C)(C)C1=CC(=O)C=C(N[C@@H](Cc2c[nH]c3ccccc23)C(=O)O)C1=O | 106 µM | 198 µM | 34.7 µM | 25 µM | 120 µM | > 200 µM | 855 µM (≈ 313 µg/mL) | 1710 µM (≈ 626 µg/mL) | 1710 µM (≈ 626 µg/mL) | 1710 µM (≈ 626 µg/mL) | 1710 µM (≈ 626 µg/mL) | 1710 µM (≈ 626 µg/mL) | 1710 µM (≈ 626 µg/mL) | 1710 µM (≈ 626 µg/mL) | 1710 µM (≈ 626 µg/mL) | 1710 µM (≈ 626 µg/mL) | 213 µM (≈ 78.1 µg/mL) | 213 µM (≈ 78.1 µg/mL) | 1410 µM (≈ 516 µg/mL) | – | –
CC1=CCC[C@H]2[C@](C)(CC3=CC(=O)C=CC3=O)[C@@H](C)CC[C@]12C [AVARONE] | 18.1 µM | 30 µM | 40.3 µM | 17.1 µM | 16.7 µM | > 200 µM | 40.1 µM (≈ 12.5 µg/mL) | 20 µM (≈ 6.26 µg/mL) | 80.1 µM (≈ 25 µg/mL) | 2000 µM (≈ 625 µg/mL) | 20 µM (≈ 6.26 µg/mL) | 20 µM (≈ 6.26 µg/mL) | 441 µM (≈ 138 µg/mL) | 27.6 µM (≈ 8.61 µg/mL) | 55.1 µM (≈ 17.2 µg/mL) | 13.8 µM (≈ 4.31 µg/mL) | – | – | – | 170 ppm | MIC (Candida albicans): inactive; MIC (Saccharomyces cerevisiae): inactive; MIC (Aspergillus brasiliensis): inactive
CC(C)(C)C1=CC(=O)C=C(NCC(=O)O)C1=O | 132 µM | > 200 µM | 34.3 µM | 85 µM | 171 µM | > 200 µM | 662 µM (≈ 157 µg/mL) | 2640 µM (≈ 626 µg/mL) | 1320 µM (≈ 313 µg/mL) | 662 µM (≈ 157 µg/mL) | 2640 µM (≈ 626 µg/mL) | 2640 µM (≈ 626 µg/mL) | 662 µM (≈ 157 µg/mL) | 2640 µM (≈ 626 µg/mL) | 2640 µM (≈ 626 µg/mL) | 662 µM (≈ 157 µg/mL) | 662 µM (≈ 157 µg/mL) | 662 µM (≈ 157 µg/mL) | 2640 µM (≈ 626 µg/mL) | 197.4 ppm | –
CC(C)(C)C1=CC(=O)C=CC1=O | 44.1 µM | 47 µM | 41.6 µM | 15.5 µM | 56.8 µM | > 200 µM | 238 µM (≈ 39 µg/mL) | 475 µM (≈ 78 µg/mL) | 238 µM (≈ 39 µg/mL) | 238 µM (≈ 39 µg/mL) | 475 µM (≈ 78 µg/mL) | 475 µM (≈ 78 µg/mL) | 238 µM (≈ 39 µg/mL) | 475 µM (≈ 78 µg/mL) | 475 µM (≈ 78 µg/mL) | 475 µM (≈ 78 µg/mL) | 122 µM (≈ 20 µg/mL) | 238 µM (≈ 39 µg/mL) | 122 µM (≈ 20 µg/mL) | 27.4 ppm | –
CC(C)(C)C1=CC(=O)C=C(NCCC(=O)O)C1=O | 47.1 µM | 171 µM | 28.4 µM | 67 µM | 94.1 µM | > 200 µM | 625 µM (≈ 157 µg/mL) | 2490 µM (≈ 625 µg/mL) | 2490 µM (≈ 625 µg/mL) | 1250 µM (≈ 313 µg/mL) | 2490 µM (≈ 625 µg/mL) | 1250 µM (≈ 313 µg/mL) | 1250 µM (≈ 313 µg/mL) | 2490 µM (≈ 625 µg/mL) | 2490 µM (≈ 625 µg/mL) | 2490 µM (≈ 625 µg/mL) | 626 µM (≈ 157 µg/mL) | 311 µM (≈ 78.1 µg/mL) | 2490 µM (≈ 626 µg/mL) | 833.2 ppm | –
